What is called inhibition is the relative decrease from the control value, in per cent. The low end stands for a weak effect, the high end for a strong effect. Broadly, the IC50 is the concentration needed to halve the response being measured.

For experiment [1], the target named is Glycogen synthase kinase-3 beta (Homo sapiens) (UniProt P49841). Briefly: Inhibition of Glycogen synthase kinase-3beta (GSK3-beta) at 1 uM. To be noted: Oryctolagus cuniculus.
For experiment [2], the target named is Protein kinase C gamma type (Homo sapiens, UniProt P05129). Briefly: Inhibition of Protein kinase C gamma (PKC-gamma). In a few lines:
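Recombinant human PKCα, PKCγ or PKCβII (5–10 mU) phosphorylating histone H1 (0.1 mg/mL) with 33P-ATP, total ATP 10 µM. Buffer 50 mM Hepes pH 7.4 with Triton X-100, CaCl2, Mg acetate, phosphatidylserine and diacylglycerol. Run 40 min at room temperature, stopped with phosphoric acid, then P30 filter counting. IC50 from 6–10 concentrations; ≥3 experiments in duplicate; ± SEM.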

Experiment [3] can be described thus: Inhibition of Casein Kinase I. Set-up: species or system Rattus norvegicus. The procedure, abridged:
(§1)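 Reaction started with 30–150 ng kinase, run 1 h at 30 °C. Peptides captured on streptavidin plates and counted. IC50 from 6–10 concentrations; ≥3 experiments in duplicate; ± SEM.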

Experiment [4] addresses Cyclin-dependent kinase 1 (Homo sapiens, UniProt P06493). Nature of the experiment: Inhibition of Cyclin-dependent kinase 1. In a few lines:
as §1

Experiment [5] concerns the target Cyclin-dependent kinase 2 (Homo sapiens, UniProt P24941). Nature of the experiment: Inhibition of Cyclin-dependent kinase 2 (CDK2). In a few lines: as §1
Experiment [6] concerns the target Protein kinase C alpha type (Homo sapiens, UniProt P17252). Nature of the experiment: Inhibition of Protein kinase C alpha. The procedure, abridged: (§2)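 Recombinant human PKCα, PKCγ or PKCβII (5–10 mU) phosphorylating histone H1 (0.1 mg/mL) with 33P-ATP, total ATP 10 µM. Buffer 50 mM Hepes pH 7.4 with Triton X-100, CaCl2, Mg acetate, phosphatidylserine and diacylglycerol. Run 40 min at room temperature, stopped with phosphoric acid, then P30 filter counting.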

In experiment [7] the target is Protein kinase C beta type (Homo sapiens, UniProt P05771). Nature of the experiment: Inhibition of Protein kinase C beta 2. The procedure, abridged: as §2
Sequence of Protein kinase C beta type (P05771 whole entry): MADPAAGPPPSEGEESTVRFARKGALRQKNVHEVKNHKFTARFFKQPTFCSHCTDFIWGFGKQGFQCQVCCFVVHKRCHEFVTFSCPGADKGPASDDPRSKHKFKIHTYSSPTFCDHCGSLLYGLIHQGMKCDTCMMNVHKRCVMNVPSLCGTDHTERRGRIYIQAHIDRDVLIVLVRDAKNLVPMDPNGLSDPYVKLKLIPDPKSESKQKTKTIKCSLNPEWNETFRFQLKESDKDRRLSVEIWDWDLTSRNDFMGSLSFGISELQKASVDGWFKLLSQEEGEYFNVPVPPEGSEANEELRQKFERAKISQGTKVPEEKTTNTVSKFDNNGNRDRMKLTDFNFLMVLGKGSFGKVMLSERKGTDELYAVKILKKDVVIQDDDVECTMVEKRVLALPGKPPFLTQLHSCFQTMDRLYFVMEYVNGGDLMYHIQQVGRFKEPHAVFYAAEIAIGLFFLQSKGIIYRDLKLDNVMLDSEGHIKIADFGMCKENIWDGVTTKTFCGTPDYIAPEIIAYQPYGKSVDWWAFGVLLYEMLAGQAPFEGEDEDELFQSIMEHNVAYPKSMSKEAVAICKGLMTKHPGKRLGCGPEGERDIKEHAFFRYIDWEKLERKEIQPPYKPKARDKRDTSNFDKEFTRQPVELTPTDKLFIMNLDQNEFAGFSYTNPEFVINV
Experiment [8] is described as follows: Inhibitory activity against Protein kinase A was determined.
In experiment [9] the target is Protein kinase C theta type (Homo sapiens, UniProt Q04759). Briefly: Inhibition of Protein kinase C theta. In a few lines:
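Recombinant human PKCθ (5–10 mU) with histone H1 (0.1 mg/mL) and 33P-ATP, total ATP 10 µM, in 8 mM MOPS pH 7.0, 0.2 mM EDTA, 10 mM Mg acetate. Run 40 min at room temperature, stopped with phosphoric acid, then P30 filter counting. IC50 from 6–10 concentrations; ≥3 experiments in duplicate; ± SEM.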

Experiment [10] in a line: Inhibition of Vascular endothelial growth factor receptor 2. Set-up: species or system Homo sapiens. The procedure, abridged:
as §1

The target of experiment [11] is CaM kinase II (Homo sapiens, UniProt Q13557+Q13555+Q13554+Q9UQM7). Briefly: Inhibition of Calcium/calmodulin-dependent protein kinase II. Type of experiment: protein assay, Rattus norvegicus.

A value given as a limit tells only on which side of the number the result lay.

Sequence of Protein kinase C theta type (Q04759 whole entry): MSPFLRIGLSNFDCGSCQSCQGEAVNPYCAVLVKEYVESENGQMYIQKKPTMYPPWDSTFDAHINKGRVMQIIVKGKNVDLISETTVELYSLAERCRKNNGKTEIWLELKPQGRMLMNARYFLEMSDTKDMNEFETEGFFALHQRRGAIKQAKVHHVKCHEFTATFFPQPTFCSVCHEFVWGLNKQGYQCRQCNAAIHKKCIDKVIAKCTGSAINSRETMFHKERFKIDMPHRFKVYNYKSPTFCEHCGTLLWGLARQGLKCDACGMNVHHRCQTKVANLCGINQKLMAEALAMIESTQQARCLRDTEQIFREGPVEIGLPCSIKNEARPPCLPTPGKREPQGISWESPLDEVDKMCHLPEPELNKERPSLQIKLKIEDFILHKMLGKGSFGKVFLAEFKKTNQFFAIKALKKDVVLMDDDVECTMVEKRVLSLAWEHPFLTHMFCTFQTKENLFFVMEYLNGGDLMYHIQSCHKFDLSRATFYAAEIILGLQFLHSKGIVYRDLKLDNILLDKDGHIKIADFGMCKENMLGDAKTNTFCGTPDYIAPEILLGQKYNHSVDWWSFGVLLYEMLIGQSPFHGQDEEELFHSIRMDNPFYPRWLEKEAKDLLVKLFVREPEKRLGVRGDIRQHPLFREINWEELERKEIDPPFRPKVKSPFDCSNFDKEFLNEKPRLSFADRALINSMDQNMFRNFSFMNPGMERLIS
Sequence of Cyclin-dependent kinase 1 (P06493 whole entry): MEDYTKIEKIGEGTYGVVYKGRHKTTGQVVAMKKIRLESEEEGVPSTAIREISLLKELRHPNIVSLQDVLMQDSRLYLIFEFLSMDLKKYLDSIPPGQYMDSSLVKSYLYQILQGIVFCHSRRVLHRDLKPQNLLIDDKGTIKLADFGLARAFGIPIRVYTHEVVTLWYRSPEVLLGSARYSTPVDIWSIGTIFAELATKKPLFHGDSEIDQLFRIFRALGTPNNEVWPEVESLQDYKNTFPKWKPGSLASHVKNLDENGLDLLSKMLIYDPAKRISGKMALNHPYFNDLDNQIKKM
Sequence of Glycogen synthase kinase-3 beta (Homo sapiens) (P49841 whole entry, looked up): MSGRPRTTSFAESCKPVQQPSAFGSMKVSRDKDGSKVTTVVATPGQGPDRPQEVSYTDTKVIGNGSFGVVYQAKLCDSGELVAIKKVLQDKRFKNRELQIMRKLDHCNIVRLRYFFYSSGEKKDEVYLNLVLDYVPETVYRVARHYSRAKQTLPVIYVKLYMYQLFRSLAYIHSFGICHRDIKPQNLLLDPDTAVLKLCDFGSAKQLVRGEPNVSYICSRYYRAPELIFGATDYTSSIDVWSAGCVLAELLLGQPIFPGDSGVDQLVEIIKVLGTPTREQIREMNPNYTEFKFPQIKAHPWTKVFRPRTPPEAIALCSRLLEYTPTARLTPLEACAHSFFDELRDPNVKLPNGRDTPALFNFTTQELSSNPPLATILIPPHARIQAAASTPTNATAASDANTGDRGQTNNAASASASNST

In experiment [1], `CN1C(=O)C2=C(C1=O)c1cn(c3ccccc13)CCOCCOCCOCCn1cc2c2ccccc21` came in with an inhibition of 54%.

`O=C1NC(=O)C2=C1c1cn(c3ccccc13)CCOCCOCCn1cc2c2ccccc21` registered an IC50 in experiment [2] of 2730 nM.

Regarding `O=C1NC(=O)C2=C1c1cn(c3ccccc13)CCOCCOCCOCCn1cc2c2ccccc21` [INDOLYLYLMALEIMIDE 2], the IC50 in experiment [3] is over 10000 nM; in [4], 1250 nM; in experiment [5] it was 992 nM; in experiment [2], 1200 nM; in [6] it was 86 nM; in [7], 6 nM. Further, the IC50 in [8] was over 10000 nM; in [9] it was 65 nM; in experiment [10] it was 1450 nM.

Take `O=C1NC(=O)C2=C1c1cn(c3ccccc13)CCOCCOCCOCCn1cc2c2cccnc21` [INDOLYLYLMALEIMIDE 1]: the IC50 in experiment [3] was over 10000 nM; in experiment [11], over 10000 nM; in experiment [4] it was 4430 nM; in experiment [5], 2440 nM; in experiment [2] it was 1340 nM; in [6], 673 nM. For the same molecule, the IC50 in experiment [7] was 46 nM; in experiment [8] it was over 10000 nM; in experiment [9], 835 nM; in experiment [10], 3560 nM.

`O=C1NC(=O)C2=C1c1cn(c3ccccc13)CCOCCOCCn1cc2c2cccnc21` gave a half-maximal inhibitory concentration (IC50) in [2] of 2670 nM.

Take `CN1C(=O)C2=C(C1=O)c1cn(c3ncccc13)CCOCCOCCn1cc2c2ccccc21`: the inhibition in experiment [1] is 51%.

Take `O=C1NC(=O)C2=C1c1cn(c3ncccc13)CCOCCOCCn1cc2c2cccnc21`: the IC50 in [2] was over 10000 nM.

Turning to `O=C1NC(=O)C2=C1c1cn(c3ncccc13)CCOCCOCCOCCOCCOCCn1cc2c2cccnc21`, the IC50 in experiment [2] was over 10000 nM.

For `O=C1NC(=O)C2=C1c1cn(c3ccccc13)CCOCCOCCOCCOCCOCCn1cc2c2ccccc21`, in experiment [2], the IC50 stood at 5170 nM.

In experiment [2], `O=C1NC(=O)C2=C1c1cn(c3ccccc13)CCOCCOCCOCCOCCn1cc2c2ccccc21` displayed an IC50 of 3300 nM.

The values above are taken from ChEMBL document CHEMBL1145082 (J Med Chem, 2003).
